Experiments:
hERG (KCNH2) = hERG (KCNH2) (Homo sapiens, UniProt Q12809); experiment: Inhibition of human ERG at 10 uM by patch clamp assay
Rattus norvegicus [1] = experiment: Reduction in circulating lymphocytes in Lewis rat at 0.3 mg/kg, po after 24 hrs; type: functional
Method in brief: (§1)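 Healthy Lewis rats dosed orally with test article as solution or suspension in vehicle, or vehicle alone. Blood drawn at 4 h and 24 h. Circulating lymphocyte percentage measured by hematology analyzer, expressed as reduction versus the vehicle group. Group average, n = 3–4.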

Rattus norvegicus [2] = experiment: Ratio of Cmax to Cmin in rat at 5 mg/kg, po; type: ADME, organism-based; settings: in vivo
[3] = Plasma concentration Lewis rat at 1 mg/kg, po after 24 hrs; type: ADME, organism-based
Method in brief: (§2)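 Lewis rats given 1.0 mg/kg orally as solution or suspension in vehicle. Plasma drug concentration measured in blood drawn at 4 h and 24 h; 4 h/24 h ratio taken from these values.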

[4] = Clearance in mouse at 2 mg/kg, iv; type: ADME, organism-based; settings: in vivo
Mus musculus = experiment: Ratio of Cmax to Cmin in mouse at 5 mg/kg, po; type: ADME, organism-based; settings: in vivo
[5] = Protein binding in mouse plasma; type: ADME, cell-free; settings: read-out: PPB (converted)
[6] = Volume of distribution at steady state in cynomolgus monkey at 1 mg/kg, iv; type: ADME, organism-based, Macaca fascicularis; settings: in vivo, read-out: Vdss
Method in brief: (§3)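 Multi-species pharmacokinetic study with separate iv and oral dosing arms. Steady-state volume of distribution was taken from the iv arm: 2 mg/kg in mouse and rat, 1 mg/kg in cynomolgus monkey and dog. Oral doses in the same study were 5 mg/kg in mouse and rat and 1 mg/kg in monkey and dog.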

Cytochrome P450 2C9 = Cytochrome P450 2C9 (Homo sapiens, UniProt P11712); experiment: Inhibition of CYP2C9 (unknown origin); type: ADME
Plasma = experiment: Ratio of plasma concentration Lewis rat at 1 mg/kg, po after 4 hrs to plasma concentration Lewis rat at 1 mg/kg, po after 24 hrs; type: ADME, organism-based; settings: in vivo; method in brief: as §2
[7] = target: Sphingosine 1-phosphate receptor 1 (Homo sapiens, UniProt P21453); experiment: Agonist activity at human S1P1 receptor expressed in CHO cell membranes assessed as stimulation of [35S]GTPgamma binding incubated for 45 mins by liquid scintillation counting method
Method in brief: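 Membranes from S1P1/CHO cells (S1P1) or EDG3-Ga15-bla HEK293T cells (S1P3), final protein […], with 3-fold compound dilutions. Buffer: 20 mM HEPES pH 7.5, 10 mM MgCl2, 150 mM NaCl, 1 mM EGTA, 1 mM DTT, GDP, 0.1% fatty acid free BSA, saponin. [35S]GTP 0.2 nM final. Room temperature, 45 min. Filtered, washed with water, dried 60 °C. EC50 taken at 50% of each compound's Ymax.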

[8] = Volume of distribution at steady state in mouse at 2 mg/kg, iv; type: ADME, organism-based; settings: in vivo, read-out: Vdss; method in brief: as §3
Rattus norvegicus [9] = experiment: Reduction in circulating lymphocytes in Lewis rat at 1 mg/kg, po after 24 hrs; type: functional; method in brief: as §1
Homo sapiens [10] = species: Homo sapiens; experiment: Inhibition of potassium channel (unknown origin) at 10 uM by patch clamp assay
Cytochrome P450 2C8 = target: T1, Cytochrome P450 2C8 (Homo sapiens, UniProt P10632); experiment: Inhibition of CYP2C8 (unknown origin); type: ADME
T1 sequence (P10632 whole entry): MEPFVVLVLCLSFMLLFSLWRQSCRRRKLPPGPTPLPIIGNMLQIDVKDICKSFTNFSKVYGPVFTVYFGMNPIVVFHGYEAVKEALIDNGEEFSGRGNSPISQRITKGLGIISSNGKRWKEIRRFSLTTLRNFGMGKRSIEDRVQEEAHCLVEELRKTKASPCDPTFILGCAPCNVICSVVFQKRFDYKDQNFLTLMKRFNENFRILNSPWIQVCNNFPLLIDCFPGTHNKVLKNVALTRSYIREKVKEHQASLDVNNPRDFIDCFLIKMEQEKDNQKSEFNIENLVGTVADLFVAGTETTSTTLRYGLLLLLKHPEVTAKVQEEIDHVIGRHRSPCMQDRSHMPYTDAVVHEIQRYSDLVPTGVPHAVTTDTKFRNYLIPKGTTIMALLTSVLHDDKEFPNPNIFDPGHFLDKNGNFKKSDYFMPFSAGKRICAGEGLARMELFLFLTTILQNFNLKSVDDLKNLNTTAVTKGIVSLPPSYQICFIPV

Homo sapiens [11] = species: Homo sapiens; experiment: Inhibition of sodium channel (unknown origin) at 10 uM under 1 and 4 Hz condition by patch clamp assay
[12] = Oral bioavailability in mouse at 5 mg/kg; type: ADME, organism-based; settings: in vivo
[13] = Half life in mouse at 2 mg/kg, iv; type: ADME, organism-based; settings: in vivo
[14] = Clearance in cynomolgus monkey at 1 mg/kg, iv; type: ADME, organism-based, Macaca fascicularis; settings: in vivo
[15] = Plasma concentration Lewis rat at 1 mg/kg, po after 4 hrs; type: ADME, organism-based; method in brief: as §2
CHO = experiment: Selectivity index, ratio of EC50 for agonist activity at human S1P4 receptor to EC50 for agonist activity at human S1P1 receptor expressed in CHO cell membranes; type: cell-based
[16] = Volume of distribution at steady state in dog at 1 mg/kg, iv; type: ADME, organism-based, Canis lupus familiaris; settings: in vivo, read-out: Vdss; method in brief: as §3
[17] = Protein binding in rat plasma; type: ADME, cell-free; settings: read-out: PPB (converted)
[18] = Half life in rat at 2 mg/kg, iv; type: ADME, organism-based; settings: in vivo
[19] = Volume of distribution at steady state in rat at 2 mg/kg, iv; type: ADME, organism-based; settings: in vivo, read-out: Vdss; method in brief: as §3
[20] = Oral bioavailability in dog at 1 mg/kg; type: ADME, organism-based, Canis lupus familiaris; settings: in vivo
Cytochrome P450 2B6 = target: T2, Cytochrome P450 2B6 (Homo sapiens, UniProt P20813); experiment: Inhibition of CYP2B6 (unknown origin); type: ADME
T2 sequence (P20813 whole entry): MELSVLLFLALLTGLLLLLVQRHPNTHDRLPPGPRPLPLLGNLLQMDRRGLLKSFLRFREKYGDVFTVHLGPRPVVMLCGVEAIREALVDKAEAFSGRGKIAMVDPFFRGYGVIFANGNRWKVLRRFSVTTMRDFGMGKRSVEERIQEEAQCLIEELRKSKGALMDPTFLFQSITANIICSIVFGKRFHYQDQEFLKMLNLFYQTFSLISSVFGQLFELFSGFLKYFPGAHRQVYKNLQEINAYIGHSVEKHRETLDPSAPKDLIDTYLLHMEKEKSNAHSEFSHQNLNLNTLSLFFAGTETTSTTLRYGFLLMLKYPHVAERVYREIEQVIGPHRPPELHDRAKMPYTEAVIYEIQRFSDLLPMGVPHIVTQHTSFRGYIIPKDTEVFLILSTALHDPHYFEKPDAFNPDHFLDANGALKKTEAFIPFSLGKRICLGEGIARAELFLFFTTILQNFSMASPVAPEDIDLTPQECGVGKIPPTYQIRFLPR

[21] = Clearance in dog at 1 mg/kg, iv; type: ADME, organism-based, Canis lupus familiaris; settings: in vivo

hERG (KCNH2), sequence (Q12809 whole entry): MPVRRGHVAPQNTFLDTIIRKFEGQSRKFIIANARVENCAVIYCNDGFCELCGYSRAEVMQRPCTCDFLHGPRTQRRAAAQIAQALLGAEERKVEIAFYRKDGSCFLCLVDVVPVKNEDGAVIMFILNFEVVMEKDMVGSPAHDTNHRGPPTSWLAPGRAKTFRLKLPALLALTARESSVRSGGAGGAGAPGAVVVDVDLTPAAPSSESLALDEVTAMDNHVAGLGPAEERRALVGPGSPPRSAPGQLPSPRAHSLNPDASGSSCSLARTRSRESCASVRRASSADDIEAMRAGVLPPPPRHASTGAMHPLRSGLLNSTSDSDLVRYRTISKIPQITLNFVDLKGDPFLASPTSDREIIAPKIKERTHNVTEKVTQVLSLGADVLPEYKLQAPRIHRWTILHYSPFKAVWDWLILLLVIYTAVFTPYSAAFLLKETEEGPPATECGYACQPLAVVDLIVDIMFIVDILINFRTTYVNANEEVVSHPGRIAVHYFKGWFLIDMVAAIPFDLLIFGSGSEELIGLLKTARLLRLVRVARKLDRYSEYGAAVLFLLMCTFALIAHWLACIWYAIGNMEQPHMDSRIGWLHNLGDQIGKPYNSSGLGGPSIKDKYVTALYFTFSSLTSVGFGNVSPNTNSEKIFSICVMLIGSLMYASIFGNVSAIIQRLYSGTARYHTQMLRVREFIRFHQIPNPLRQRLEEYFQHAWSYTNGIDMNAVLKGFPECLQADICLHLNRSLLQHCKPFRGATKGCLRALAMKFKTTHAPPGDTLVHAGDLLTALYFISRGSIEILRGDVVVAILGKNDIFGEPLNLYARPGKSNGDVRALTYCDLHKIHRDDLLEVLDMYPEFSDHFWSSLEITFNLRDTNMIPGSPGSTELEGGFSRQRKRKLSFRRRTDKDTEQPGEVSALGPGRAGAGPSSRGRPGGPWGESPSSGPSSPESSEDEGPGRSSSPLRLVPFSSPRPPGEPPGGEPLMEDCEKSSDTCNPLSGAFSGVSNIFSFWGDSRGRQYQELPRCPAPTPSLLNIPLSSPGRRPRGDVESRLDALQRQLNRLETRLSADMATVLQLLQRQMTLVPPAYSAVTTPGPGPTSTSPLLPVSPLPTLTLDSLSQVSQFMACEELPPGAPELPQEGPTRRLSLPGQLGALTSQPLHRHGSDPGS
Sphingosine 1-phosphate receptor 1, sequence (P21453 whole entry): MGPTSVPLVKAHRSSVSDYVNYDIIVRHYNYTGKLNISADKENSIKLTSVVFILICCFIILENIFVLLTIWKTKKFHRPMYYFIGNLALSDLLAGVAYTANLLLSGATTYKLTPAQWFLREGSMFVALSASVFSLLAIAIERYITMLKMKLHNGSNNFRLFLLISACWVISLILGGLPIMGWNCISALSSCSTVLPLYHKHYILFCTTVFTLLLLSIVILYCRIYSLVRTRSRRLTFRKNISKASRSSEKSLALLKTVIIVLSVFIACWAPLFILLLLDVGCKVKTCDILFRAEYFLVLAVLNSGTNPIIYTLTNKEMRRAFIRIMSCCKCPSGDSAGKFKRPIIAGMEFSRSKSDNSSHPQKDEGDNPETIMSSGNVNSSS
Cytochrome P450 2C9, sequence (P11712 whole entry): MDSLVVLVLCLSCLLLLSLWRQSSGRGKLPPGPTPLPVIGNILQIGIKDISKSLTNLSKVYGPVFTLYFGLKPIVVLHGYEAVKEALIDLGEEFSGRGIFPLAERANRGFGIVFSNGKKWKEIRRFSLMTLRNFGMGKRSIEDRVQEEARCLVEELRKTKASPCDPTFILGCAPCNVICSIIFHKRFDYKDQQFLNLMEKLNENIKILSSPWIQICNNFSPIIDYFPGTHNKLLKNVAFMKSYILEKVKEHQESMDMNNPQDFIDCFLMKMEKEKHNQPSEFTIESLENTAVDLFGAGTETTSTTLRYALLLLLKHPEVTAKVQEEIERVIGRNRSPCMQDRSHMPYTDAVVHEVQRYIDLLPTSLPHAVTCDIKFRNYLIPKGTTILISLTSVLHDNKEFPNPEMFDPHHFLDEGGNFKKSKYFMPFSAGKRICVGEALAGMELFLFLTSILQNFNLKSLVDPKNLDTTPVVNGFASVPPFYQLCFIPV

SMILES: O=C(O)C1CN(Cc2ccc(-c3noc(-c4onc(-c5ccccn5)c4C(F)(F)F)n3)cc2)C1
- inhibition at 10 µM (hERG (KCNH2)): 13%
- inhibition in vivo at 0.3 mg/kg (Rattus norvegicus [1]): 50%
- Ratio (Rattus norvegicus [2]): 26
- concentration at 24 h [3]: 54 nM
- clearance [4]: 0.3 mL/min/kg
- Ratio (Mus musculus): 2.8
- fraction unbound [5]: 0.006
- Vd [6]: 0.5 L/kg
- IC50 (Cytochrome P450 2C9): > 40 µM
- Ratio (Plasma): 47
- EC50 [7]: 0.00071 µM
- Vd [8]: 0.1 L/kg
- inhibition in vivo at 1 mg/kg (Rattus norvegicus [9]): 80%
- inhibition (Homo sapiens [10]): 12%
- IC50 (Cytochrome P450 2C8): > 40 µM
- inhibition (Homo sapiens [11]): < 5%
- bioavailability [12]: 70%
- half-life [13]: 4.5 h
- clearance [14]: 14 mL/min/kg
- concentration at 4 h [15]: 2510 nM
- Ratio EC50 (CHO): 3.2
- Vd [16]: 0.7 L/kg
- fraction unbound [17]: 0.024
- half-life [18]: 4.8 h
- Vd [19]: 0.4 L/kg
- bioavailability [20]: 87%
- IC50 (Cytochrome P450 2B6): > 40 µM
- clearance [21]: 2.6 mL/min/kg

Reference: ChEMBL document CHEMBL3792331, “Identification and synthesis of potent and selective pyridyl-isoxazole based agonists of sphingosine-1-phosphate 1 (S1P1)” (Bioorg Med Chem Lett, 2016)
